From article PMC4829350 (Biochimica et biophysica acta, 2014)
Like-named read-outs stand apart in the source and are kept apart here. Residues, ends and D or L forms follow the SMILES beside them. *: point of attachment. Cbz = O=C(OCc1ccccc1)*

Key:
[1] = target: ChT-L active center of the proteasome (NMR) (Heterocephalus glaber, UniProt G5ASK0); assay: Peptidolytic assay, ChT-L activity, naked mole-rat liver subcellular fractions; assay type: biochemical
[2] = target: T-L active center of the proteasome (NMR) (Heterocephalus glaber, UniProt A0A0P6JE03); assay: Peptidolytic assay, T-L activity, naked mole-rat liver subcellular fractions; assay type: biochemical; conditions: read-out: T-L IC50 NMR, cytosolic fraction, ± S.E.
[3] = target: T1, ChT-L active center of the proteasome (mouse) (Mus musculus, UniProt O55234); assay: Peptidolytic assay, ChT-L activity, mouse liver subcellular fractions; assay type: biochemical
T1 sequence (O55234 60-264): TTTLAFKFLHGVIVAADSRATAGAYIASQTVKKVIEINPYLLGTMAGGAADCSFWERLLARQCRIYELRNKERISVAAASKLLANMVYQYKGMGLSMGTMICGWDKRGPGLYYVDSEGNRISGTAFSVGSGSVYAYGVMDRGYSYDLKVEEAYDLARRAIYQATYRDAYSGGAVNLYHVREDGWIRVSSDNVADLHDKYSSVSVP

[4] = target: T2, T-L active center of the proteasome (mouse) (Mus musculus, UniProt P70195); assay: Peptidolytic assay, T-L activity, mouse liver subcellular fractions; assay type: biochemical
T2 sequence (P70195 44-277): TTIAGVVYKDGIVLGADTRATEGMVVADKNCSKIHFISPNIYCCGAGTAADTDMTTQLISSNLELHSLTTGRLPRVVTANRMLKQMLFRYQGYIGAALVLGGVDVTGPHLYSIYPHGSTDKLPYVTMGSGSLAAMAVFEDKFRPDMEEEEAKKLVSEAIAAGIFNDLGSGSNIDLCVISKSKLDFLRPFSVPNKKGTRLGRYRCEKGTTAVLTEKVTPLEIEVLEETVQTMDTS
In short: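 Female mice aged 4–6 months; liver split into cytosolic, microsomal and nuclear fractions. T-L activity was read with a fluorogenic AMC peptide, against an AMC standard curve, as pmol AMC/min/μg protein. Inhibitor classes were titrated: boronate 5nM–10μM, lactone 0.2μM–8μM, aldehyde and vinyl sulfone 10μM–250μM. IC50 was taken as 50% activity loss, from exponential-decay or sigmoidal fits.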

[5] = target: human 26S proteasome [h26S] (Homo sapiens, UniProt P20618+P28074); assay: ChT-L activity of purified human 26S proteasome with supernatants or fractions; assay type: biochemical; conditions: 10 nM BZ
[6] = test system: ProtNMR (naked mole-rat partially purified proteasome); assay type: biochemical, Heterocephalus glaber
[7] = target: T3, ProtMS (mouse partially purified proteasome) (Mus musculus, UniProt O55234); assay type: biochemical
T3 sequence (O55234 60-264): T1 sequence (O55234 60-264)

[8] = test system: naked mole-rat proteasome (ChT-L activity) with HSPs of NMR cytosol/supernatant; assay type: biochemical, Heterocephalus glaber; conditions: for effect on inhibition resistance / sensitivity to inhibition: NMR cytosolic fraction or SNNMR + Prot, 20 μM MG132
In short: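 HSP antibodies (anti-HSP72, -HSP40, -HSP25 or -HSP90; 10pg to 400pg, serially diluted in PBS/50% glycerol) or small-molecule HSP72 inhibitors (25nM to 1000nM; 10μM to 1000μM) added to NMR cytosolic lysate or 100,000xg supernatant. Incubated 1hr at 30°C with 1mM ATP. Human 26S or partially purified NMR proteasome then added. ChT-L activity read with Suc-LLVY-AMC ± 20μM MG132, as pmol AMC/min/μg protein.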

[9] = test system: human 26S proteasome [h26S] in SNNMR; assay type: biochemical; conditions: h26S in SNNMR challenged with MG132
In short: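 Naked mole-rat liver cytosolic lysate or its high-speed supernatant was incubated at 30°C for 1hr with 1mM ATP plus anti-chaperone antibodies (HSP72, HSP40, HSP25, HSP90; 10pg–400pg) or HSP72 inhibitors (25nM–1000nM or 10μM–1000μM). Purified human 26S proteasome was then added, and ChT-L activity was read with Suc-LLVY-AMC ± 20μM MG132.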

[10] = sample ProtNMR + FT, 20 μM MG132
[11] = sample ProtNMR + FT, 50 μM MG132
[12] = sample ProtNMR + R, 20 μM MG132
[13] = sample ProtNMR + R, 50 μM MG132
[14] = sample ProtNMR + SN, 20 μM MG132
[15] = sample ProtNMR + SN, 50 μM MG132
[16] = ChT-L IC50 Ms, cytosolic fraction, ± S.E.
[17] = sample ProtMS + FT, 20 μM MG132
[18] = sample ProtMS + FT, 50 μM MG132
[19] = sample ProtMS + SN, 20 μM MG132
[20] = sample ProtMS + SN, 50 μM MG132

`CC(C)CC(C=CS(C)(=O)=O)NC(=O)[C@H](CC(C)C)NC(=O)[C@H](CC(C)C)NC(=O)CCCCCNC(=O)CCCCCNC(=O)CCCCCNC(=O)CC12CC3CC(CC(C3)C1)C2` (stereo partly drawn) [Adh (VS), adamantane-acetyl-(6-aminohexanoyl)3-(leucinyl)3-vinyl-(methyl)-sulfone] was tested, and the “ChT-L IC50 in naked mole-rat relative to mouse cytosolic extracts” value ([1]; cytosolic extracts) was 22 fold, the IC50 ([1]; read-out: ChT-L IC50 NMR, cytosolic fraction, liver, ± S.E.) was 125 ± 5.6 µM and the IC50 [2] was 80.6 ± 2.5 µM. It also gave an IC50 ([3]; read-out: ChT-L IC50 Ms, cytosolic fraction, ± S.E.) of 5.56 ± 1.57 µM and an IC50 ([4]; read-out: T-L IC50 Ms, cytosolic fraction, ± S.E.) of 16.2 ± 1.9 µM.

For `CC(C)C[C@H](NC(=O)[C@H](Cc1ccccc1)NC(=O)c1cnccn1)B(O)O` [BZ, bortezomib], the “ablation of ChT-L activity of h26S” value ([5]; h26S without fr.23) was 75% and the “reduction of ChT-L activity of h26S” value ([5]; in the presence of fr. 23) was 30%.

In the case of `CC(C)C[C@@H](C=O)NC(=O)[C@H](CC(C)C)NC(=O)[C@H](CC(C)C)NC(=O)OCc1ccccc1` [MG132, N-(benzyl-oxycarbonyl) leucinyl-leucinyl-leucinal] (Cbz-Leu-Leu-Leu-aldehyde), the “ChT-L activity, Mean ± SE” value ([6]; sample ProtNMR + FT (flow-through), 10 μM MG132) is reported as 40 ± 18 pmol AMC/min/μg protein, the “% Inhibition” value ([6]; sample ProtNMR + FT, 10 μM MG132) is reported as 83.1% and the “% Inhibition” value [6, 10] is reported as 88.6%. The “ChT-L activity, Mean ± SE” value [6, 10] was 27 ± 18 pmol AMC/min/μg protein, the “% Inhibition” value [6, 11] was 93.2% and the “ChT-L activity, Mean ± SE” value [6, 11] was 16 ± 13 pmol AMC/min/μg protein. For the same compound, the “ChT-L activity, Mean ± SE” value ([6]; sample ProtNMR + R (retentate), 10 μM MG132) was 542 ± 181 ^# pmol AMC/min/μg protein, the “% Inhibition” value ([6]; sample ProtNMR + R, 10 μM MG132) was 31.0% and the “% Inhibition” value [6, 12] was 39.0%. The “ChT-L activity, Mean ± SE” value [6, 12] was 479 ± 146 ^# pmol AMC/min/μg protein, the “% Inhibition” value [6, 13] was 51.8% and the “ChT-L activity, Mean ± SE” value [6, 13] was 378 ± 104 ^# pmol AMC/min/μg protein. The “ChT-L activity, Mean ± SE” value ([6]; sample ProtNMR + SN (NMR supernatant), 10 μM MG132) was 488 ± 58 ^# pmol AMC/min/μg protein, the “% Inhibition” value ([6]; sample ProtNMR + SN, 10 μM MG132) was 51.7% and the “% Inhibition” value [6, 14] was 50.6%. For the same compound, the “ChT-L activity, Mean ± SE” value [6, 14] was 499 ± 71 ^# pmol AMC/min/μg protein, the “% Inhibition” value [6, 15] was 67.7% and the “ChT-L activity, Mean ± SE” value [6, 15] was 327 ± 104 ^# pmol AMC/min/μg protein. The “% Inhibition” value ([6]; sample ProtNMR, 10 μM MG132) was 86.0%, the “ChT-L activity, Mean ± SE” value ([6]; sample ProtNMR, 10 μM MG132) was 72 ± 13 pmol AMC/min/μg protein and the “% Inhibition” value ([6]; sample ProtNMR, 20 μM MG132) was 91.6%. The “ChT-L activity, Mean ± SE” value ([6]; sample ProtNMR, 20 μM MG132) was 43 ± 0.3 pmol AMC/min/μg protein, the “% Inhibition” value ([6]; sample ProtNMR, 50 μM MG132) was 95.5% and the “ChT-L activity, Mean ± SE” value ([6]; sample ProtNMR, 50 μM MG132) was 23 ± 1.0 pmol AMC/min/μg protein. The IC50 [3, 16] was 8.22 ± 2.75 µM, the IC50 ([3]; ChT-L IC50 Ms, microsomal fraction) was 0.99 µM and the IC50 ([3]; ChT-L IC50 Ms, nuclear fraction, ± S.E.) was 4.6 ± 1.62 µM. The IC50 ([4]; T-L IC50 Ms, cytosolic fraction, ± S.E.) was 14.6 ± 4.4 µM, the IC50 ([4]; T-L IC50 Ms, microsomal fraction) was 6.63 µM and the IC50 ([4]; T-L IC50 Ms, nuclear fraction, ± S.E.) was 12.8 ± 4.7 µM. For the same compound, the “ChT-L activity, Mean ± SE” value ([7]; sample ProtMS + FT (flow-through), 10 μM MG132) was 17 ± 0.3 pmol AMC/min/μg protein, the inhibition at 10 µM ([7]; sample ProtMS + FT, 10 μM MG132) was 85.5% and the “ChT-L activity, Mean ± SE” value [7, 17] was 15 ± 3.0 pmol AMC/min/μg protein. For the same compound, the inhibition at 20 µM [7, 17] was 87.2%, the “ChT-L activity, Mean ± SE” value [7, 18] was 3.0 ± 1.9 pmol AMC/min/μg protein and the inhibition at 50 µM [7, 18] was 97.4%. For the same compound, the “ChT-L activity, Mean ± SE” value ([7]; sample ProtMS + R (retentate), 10 μM MG132) was 178 ± 72 ^# pmol AMC/min/μg protein, the inhibition at 10 µM ([7]; sample ProtMS + R, 10 μM MG132) was 36.9% and the “ChT-L activity, Mean ± SE” value ([7]; sample ProtMS + R, 20 μM MG132) was 172 ± 70 ^# pmol AMC/min/μg protein. The inhibition at 20 µM ([7]; sample ProtMS + R, 20 μM MG132) was 39%, the “ChT-L activity, Mean ± SE” value ([7]; sample ProtMS + R, 50 μM MG132) was 89 ± 12 ^# pmol AMC/min/μg protein and the inhibition at 50 µM ([7]; sample ProtMS + R, 50 μM MG132) was 68.4%. The “ChT-L activity, Mean ± SE” value ([7]; sample ProtMS + SN (NMR supernatant), 10 μM MG132) was 126 ± 22 ^# pmol AMC/min/μg protein, the inhibition at 10 µM ([7]; sample ProtMS + SN, 10 μM MG132) was 52.1% and the “ChT-L activity, Mean ± SE” value [7, 19] was 116 ± 20 ^# pmol AMC/min/μg protein. The inhibition at 20 µM [7, 19] was 55.9%, the “ChT-L activity, Mean ± SE” value [7, 20] was 84 ± 34 ^# pmol AMC/min/μg protein and the inhibition at 50 µM [7, 20] was 68.1%. The “ChT-L activity, Mean ± SE” value ([7]; sample ProtMS, 10 μM MG132) was 25 ± 0.1 pmol AMC/min/μg protein, the inhibition at 10 µM ([7]; sample ProtMS, 10 μM MG132) was 87.6% and the “ChT-L activity, Mean ± SE” value ([7]; sample ProtMS, 20 μM MG132) was 17 ± 0.2 pmol AMC/min/μg protein. For the same compound, the inhibition at 20 µM ([7]; sample ProtMS, 20 μM MG132) was 91.5%, the “ChT-L activity, Mean ± SE” value ([7]; sample ProtMS, 50 μM MG132) was 11 ± 0.1 pmol AMC/min/μg protein and the inhibition at 50 µM ([7]; sample ProtMS, 50 μM MG132) was 94.5%.

With `NS(=O)(=O)C#Cc1ccccc1` [pifithrin-μ] the “effect on inhibition resistance / sensitivity to inhibition” value [8] was “attenuated resistance to inhibition”.

In the case of `CC(=O)N[C@@H](CSC(=O)[C@]1([C@@H](O)C(C)C)NC(=O)[C@H](C)[C@@H]1O)C(=O)O` [LC, lactacystin], the IC50 [3, 16] is reported as 0.156 ± 0.005 µM.

`N#Cc1ccc(COC[C@H]2O[C@@H](n3c(NCc4ccc(Cl)c(Cl)c4)nc4c(N)ncnc43)[C@H](O)[C@@H]2O)cc1` [VER155008] was tested, and the “effect on inhibition resistance / sensitivity to inhibition” value [8] was “did not disrupt the inhibition resistance”, the “effect on proteasome activity associated with SNNMR” value ([8]; titration 25nM to 1000nM) was “had no effect” and the “effect on inhibition resistance” value [9] was “did not disrupt the inhibition resistance”.
